ChEMBL document CHEMBL1122348, “(E)-3-(4-Oxo-4H-quinazolin-3-yl)-2-propenoic acids, a new series of antiallergy agents” (1983)
The source made the active and inactive calls. The rule behind the calls is not given here.

Columns and labels:
Rattus norvegicus [1] = test: Anti-allergy activity test in rat passive cutaneous anaphylaxis (PCA) test at 16 mg/kg administered intraperitoneally; assay type: functional; conditions: ip, route intraperitoneal
In short: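 Rats given the compound intraperitoneally at 16 mg/kg in the passive cutaneous anaphylaxis model. The read-out is percent inhibition of the cutaneous anaphylactic response, and some entries carry p values.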

Rattus norvegicus [2] = test: Percentage inhibition at 8 mg/kg administered intraperitoneally in rat passive cutaneous anaphylaxis (PCA) test, p<0.001; assay type: functional; conditions: ip, route intraperitoneal
Rattus norvegicus [3] = test: Tested for antiallergy activity in rat passive cutaneous anaphylaxis (PCA) test at 32 mg/kg administered perorally; assay type: functional; conditions: route oral
Rattus norvegicus [4] = test: Tested for antiallergy activity in rat passive cutaneous anaphylaxis (PCA) test at 32 mg/kg administered perorally; In active; assay type: functional, organism-based; set-up: dose 32 mg/kg
Rattus norvegicus [5] = test: Tested for antiallergy activity in rat passive cutaneous anaphylaxis (PCA) test at 32 mg/kg administered perorally; 30 minute pretreatment time; assay type: functional; conditions: route oral
Rattus norvegicus [6] = test: Inhibitory dose administered perorally against anaphylactic bronchospasm in passively sensitized rats; assay type: functional; conditions: Bronchiole, po, read-out: ID50
Rattus norvegicus [7] = test: Tested for antiallergy activity in rat passive cutaneous anaphylaxis (PCA) test at 32 mg/kg administered perorally; 10 min pretreatment time; assay type: functional; conditions: route oral
Rattus norvegicus [8] = test: Tested for antiallergy activity in rat passive cutaneous anaphylaxis (PCA) test at 32 mg/kg administered perorally; pretreatment time is 30 min; assay type: functional; conditions: route oral

Compound | inhibition in vivo at 16 mg/kg (Rattus norvegicus [1]) [%] | inhibition in vivo at 32 mg/kg (Rattus norvegicus [3]) [%] | also measured
CSc1ccc2ncn(CCC(=O)O)c(=O)c2c1 | 14 |  | 
O=C(O)c1cc(=O)c2c(OCC(O)COc3cccc4oc(C(=O)O)cc(=O)c34)cccc2o1 [CROMOLYN SODIUM] |  | 18 | inhibition in vivo at 8 mg/kg (Rattus norvegicus [2]): 46%
COc1ccc2ncn(/C=C/C(=O)O)c(=O)c2c1 | 49 | 23 | 
O=C(O)/C=C/n1cnc2ccc(OCCO)cc2c1=O | 67 | 80 | 
CSc1ccc2ncn(/C(C)=C/C(=O)O)c(=O)c2c1 | 9 |  | 
CCN(CC)CCOc1ccc2ncn(/C=C/C(=O)O)c(=O)c2c1 | 16 |  | inhibition (Rattus norvegicus [4]): inactive
CC(C)Oc1ccc2ncn(/C=C/C(=O)O)c(=O)c2c1 | 87 | 70 | 
CC(C)c1cc(C(C)C)c2ncn(/C=C/C(=O)O)c(=O)c2c1 | 70 | 91 | 
CS(=O)(=O)c1ccc2ncn(/C=C/C(=O)O)c(=O)c2c1 | 70 |  | 
COc1cc2ncn(/C=C/C(=O)O)c(=O)c2cc1OC | 88 |  | 
COc1cc(OC)c2ncn(/C=C/C(=O)O)c(=O)c2c1 | 81 |  | inhibition in vivo at 32 mg/kg (Rattus norvegicus [5]): 31%
CSc1ccc2ncn(/C=C/C(=O)O)c(=O)c2c1 [TIACRILAST] | 87 | 75 | ED50 (Rattus norvegicus [6]): 0.02 mg/kg
Cc1nc2ccc(C3CC3)cc2c(=O)n1/C=C/C(=O)O | 39 |  | 
COC(=O)/C=C/n1cnc2ccc(SC)cc2c1=O | 39 |  | 
Cc1cc(C)c2ncn(/C=C/C(=O)O)c(=O)c2c1 | 82 | 70 | 
COC(=O)/C=C/n1cnc2ccc(OC(C)C)cc2c1=O | 46 |  | 
O=C(O)/C=C/n1cnc2ccc(O)cc2c1=O | 56 |  | 
O=C(O)/C=C/n1cnc2ccccc2c1=O |  | 55 | 
CC(C)c1ccc2ncn(/C=C/C(=O)O)c(=O)c2c1 | 100 | 89 | ED50 (Rattus norvegicus [6]): 0.05 mg/kg
CSc1ccc2ncn(/C=C\C(=O)O)c(=O)c2c1 | 11 |  | 
O=C(O)/C=C/n1cnc2ccc(C3CC3)cc2c1=O | 100 |  | inhibition in vivo at 32 mg/kg (Rattus norvegicus [7]): 81%
COc1cccc2c(=O)n(/C=C/C(=O)O)cnc12 | 82 |  | inhibition in vivo at 32 mg/kg (Rattus norvegicus [8]): 45%
C[S+]([O-])c1ccc2ncn(/C=C/C(=O)O)c(=O)c2c1 (stereo not drawn) | 89 | 48 | 
CC(C)Sc1ccc2ncn(/C=C/C(=O)O)c(=O)c2c1 | 59 | 56 | 
O=C(O)/C=C/n1cnc2ccc(Cl)cc2c1=O | 79 | 49 | 
CSc1ccc2c(c1)C(=O)N(/C=C/C(=O)O)CN2 | 53 |  | 
